Screens as filed in PubChem BioAssay.
An excerpt weighted towards active compounds, which were near 9.2% of everything screened.
HCT116 PTEN-null: growth suppressors of cells with PTEN tumor suppressor deletion; HCT116 PTEN-null viability, CellTiter-Glo, 60 h; hits give low values; viability, % at 10 µM; 140,000 compounds, 1.2% hits;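 active = viability at or below a set limit, 4 SD under the median of all tested compounds, cut at about 3.7% in these data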;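 also: PTEN knockout HCT116 line with beta catenin targeted HCT116 as companion control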
Lmaj promast: Leishmania major promastigote growth inhibition. Leishmania major promastigotes, resazurin fluorescence viability. inhibition, % at 10 µM. 200,000 compounds, 9% hits; in the data active = inhibition above about 50%;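 also: promastigotes grown with compound for 44 hours at 28 °C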
HCT116 bCat-KO: beta-catenin-lacking colon tumor cell growth suppression | HCT116 beta-catenin knockout viability, CellTiter-Glo, 60 h; hits give low values | 140,000 compounds, 1.5% hits | viability, % at 10 µM;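 active = viability at or under a set limit, the compound median less 4 SD, cut at about 6% in these data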
Dynein transport: dynein cargo transport inhibition; z-score, hits read low; 3617.4 mouse cells, GR-EGFP nuclear translocation imaging; test concentration mostly 20 µM; stimulated with dexamethasone, 1 µM; hits give low values; 220,000 compounds, 0.47% hits; AID 1381;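 active = plate z-score of nuclear minus cytoplasmic receptor signal below a set negative limit, without overly bright fluorescence or cell loss, cut at about -3.5 in these data, passing the limit was not always enough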;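 also: z-score of nuclear minus cytoplasmic ring GR-EGFP intensity difference per well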
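Buffer or medium: tet-free, stripped-serum medium; Also added: dexamethasone, 1.0 µM final; Technique: high-content fluorescence imaging after fixation; Times: 48 h induction, 1 h compound, 30 min dex at 37 °C; Read-out: per-cell GR-EGFP intensity, nucleus versus surrounding cytoplasmic ring, well-averaged.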
Autophagy HCS: modulators of autophagy. MEF GFP-LC3 puncta imaging; test concentration mostly 10 µM. calls only at 10 µM (by protocol). 190,000 compounds, 0.98% hits. AID 463193;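 active = percentage of spot-positive cells more than 3 SD above its plate mean, without a fluorescence outlier flag or 80% toxicity; inconclusive = no clear call, values can overlap the other calls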
Dynein confirm: dynein cargo transport inhibition, confirmation; shares compounds with Dynein transport; 3617.4 GR-EGFP nuclear translocation imaging, dexamethasone-induced; calls only at 20 µM; 1,000 compounds, 69% hits; AID 463116;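 active = inhibition of receptor movement into the nucleus at or above a set limit in both runs, with normal cell brightness and cell count; inconclusive = limit reached in only one run, brightness and count normal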;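 also: dexamethasone at 1 µM final in well for 30 min; nuclear minus cytoplasmic GR-EGFP mean intensity difference in channel 2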
A number is an active result; 0 = inactive; ? = inconclusive; - = not tested or not shown; + = active, no number.

SMILES	HCT116 PTEN-null	Lmaj promast	HCT116 bCat-KO	Dynein transport	Autophagy HCS	Dynein confirm
CC1CCN(C(=O)c2ccc3c(Cl)c4c(nc3c2)CCCC4)CC1	-	0	-	-6	0	+
COc1cccc(-c2nc(N)nc(SC)c2C#N)c1	-	-	-	0	-	-
O=[N+]([O-])c1ccc(N/N=C/c2ccc[nH]2)cc1	0	0	0	0	+	+
COc1ccc(Nc2ccccc2N)cc1	-	92	-	-5.1	0	0
Cc1cc(C)c(S(=O)(=O)ON2C(=O)c3ccccc3C2=O)cc1C	0	0	0	-6.1	0	+
CCNc1ccc(Br)cc(C(=O)/C=C/c2ccc(Cl)cc2Cl)c1=O	2.2	98	2.5	0	0	+
CCc1cccc2cc3c(N)c(C(=O)Nc4ccc(S(=O)(=O)N5CCCC5)cc4)sc3nc12	0	0	0	0	+	0
COc1ccc(N(C(=O)CCl)C(C(=O)NCCc2ccccc2)c2cccs2)cc1 (stereo not drawn)	0.7	100	1.6	-5.3	0	+
CCOC(=O)c1cccc(NC(=O)C2CCN(S(=O)(=O)c3cccs3)CC2)c1	0	0	0	0	0	-
CCN(CC)S(=O)(=O)c1ccc(/C=C/C(=O)OCC(=O)N(C)C)cc1	-	0	-	0	0	-
CCOC(=O)c1cc(-c2ccccc2)sc1NC(=O)C(C)Sc1nnc(N)s1 (stereo not drawn)	0	0	0	0	0	-
COCCCNC(=O)/C=C/c1ccc(Cl)cc1Cl	0	0	0	0	0	-
Cc1cc(C)c(C)c(S(=O)(=O)ON2C(=O)c3ccccc3C2=O)c1C	0	0	0	-4.3	0	+
Cc1cccc2cc3c(N)c(C(=O)N4CCc5ccccc54)sc3nc12	0	0	0	0	+	0
O=C(NCCc1ccccc1)c1cc(=O)c2ccccc2o1	-	0	-	0	0	-
Cc1cc(C(=O)CCl)c(C)n1-c1ccon1	-	97	-	-5.6	0	+
Cn1c(=O)n(CCN2CCOCC2)c(=O)c2c1nc1n2CCN1c1ccccc1	-	0	-	0	0	-
O=C(CCl)Nc1cc(-c2ccccc2)nn1-c1ccccc1	2.5	98	3.6	-4.8	+	+
CC(C)CC1=NN(C(=O)c2ccncc2)C(O)(C(F)(F)F)C1 (stereo not drawn)	0	0	0	0	0	-
O=C(O)C(Cc1c[nH]c2ccccc12)N1Cc2ccccc2C1=O (stereo not drawn)	-	0	-	0	0	-
Cc1ccc(-c2nc3cnccn3c2Nc2ccccc2)o1	0	0	0	-3.9	0	0
COc1ccc(C2C(C(=O)Nc3cccnc3)=C(C)Nc3nc(-c4ccco4)nn32)cc1 (stereo not drawn)	0	0	0	0	0	-
Cc1ccc(OCC(=O)N2CCc3ccccc32)cc1	0	0	0	0	0	-
CC(C)C(c1nnnn1Cc1ccc(F)cc1)N1CCN(C2CCCC2)CC1 (stereo not drawn)	-	0	-	0	0	-
O=C(Nc1nccs1)C1CCN(S(=O)(=O)c2cccs2)CC1	-	0	-	0	0	-
SMILES	HCT116 PTEN-null	Lmaj promast	HCT116 bCat-KO	Dynein transport	Autophagy HCS	Dynein confirm
Nc1ncnc(Sc2ncccn2)c1[N+](=O)[O-]	-	59	-	-5.1	0	?
Cc1sc(NC(=O)c2sc3nc4c(C)cccc4cc3c2N)c(C#N)c1C	0	56	3.6	0	+	+
CCN(CC)CCCNC(=O)c1ccc2c(Cl)c3c(nc2c1)CCCC3	-	83	-	-3.9	0	+
CCc1ccc(N2C(=O)CC(Cn3nc(C)cc3C)C2=O)cc1 (stereo not drawn)	-	-	-	0	-	-
COc1ccc(C(c2c(C)[nH]n(C(N)=S)c2=O)C(C#N)C#N)cc1 (stereo not drawn)	0	94	0	-4.1	0	+
CC(=O)Oc1ccc2nc(CN3C(=O)c4ccc([N+](=O)[O-])cc4C3=O)oc(=O)c2c1	-	0	-	0	0	-
CCOc1cc(/C=C2\C(=O)N(CCc3ccc(OC)c(OC)c3)C(C)=C2C(=O)OC)ccc1O	0	0	0	-4	0	0
Cc1cc(OCc2nnc(SC(C)C(=O)O)n2Cc2ccccc2)ccc1Cl (stereo not drawn)	-	0	-	0	0	-
CCOc1cc(/C=C2\C(=O)N(Cc3ccco3)C(C)=C2C(=O)OC)ccc1O	-	0	-	-4.4	0	+
COc1cc(C(=O)N/N=C/c2ccc(OC)c(CN3CCN(c4ccc(F)cc4)CC3)c2)ccc1O	-	0	-	0	0	-
O=C(CC(=O)N/N=C\c1c(Cl)cccc1Cl)NCc1ccccc1	0	0	0	0	0	-
O=C(/C=C/c1ccccc1)CC(=O)c1ccccc1O	-	0	-	0	0	-
O=[N+]([O-])c1cc(S(=O)(=O)N2CCCCCC2)ccc1F	0	0	0	-4.4	0	+
CC(C)c1onc(C(=O)NCc2ccc(Cl)cc2)c1[N+](=O)[O-]	0	0	0	0	0	-
O=C(CCl)N(C/C=C/c1ccccc1)c1ccc2c(c1)OCCO2	-	76	-	-4	0	+
COC(=O)C1=C(C)N(Cc2ccc(C)cc2)C(=O)/C1=C\c1cc(OC)c(OC)c(OC)c1	0	0	0	-3.5	0	+
COc1ccc(C2CC(c3ccccc3OC(C)=O)=NN2C(C)=O)cc1 (stereo not drawn)	-	-	-	0	-	-
N#CCCS(=O)(=O)c1nnnn1-c1ccccc1	-	0	-	-5	0	?
Cc1ccc(S(=O)(=O)N2CCCCC2)cc1NC(=O)COC(=O)c1ccc(O)cc1	-	0	-	0	0	-
CCOC(=O)c1c(NC(=O)C(Sc2ccccc2)c2ccccc2)sc(C(N)=O)c1C (stereo not drawn)	0	0	0	0	0	-
O=C(NCC1CCCO1)c1ccc2c(=O)n(CC3CCCO3)c(SCC(=O)N3CCCC3)nc2c1 (stereo not drawn)	-	0	-	0	0	-
Cc1nc2c(ccc3nc(NC(=O)c4ccc(S(=O)(=O)N(C)C)cc4)sc32)s1	0	0	0	-4.1	0	0
CC(C)CSc1oc(-c2ccco2)nc1S(=O)(=O)c1ccccc1	-	-	-	0	-	-
N#Cc1cccc(NC(=O)CSc2ccc3c4c(cccc24)C(=O)c2ccccc2-3)c1	0	0	0	0	+	+
Cc1cc(C)c(S(=O)(=O)CCC(C)C)c(=O)[nH]1	-	0	-	0	0	-
SMILES	HCT116 PTEN-null	Lmaj promast	HCT116 bCat-KO	Dynein transport	Autophagy HCS	Dynein confirm
Cc1[nH]c2ccccc2c(=O)c1C(=O)/C=C/c1ccccc1	-	-	-	-6	-	+
CCOC(=O)N1CCN(c2c(NCCCN3CCCCCC3)c(=O)c2=O)CC1	0	0	0	0	0	-
O=C(/C=C/c1ccco1)Nc1ccccc1N1CCCC1	-	0	-	-3.6	0	0
Cc1nc2ccccc2c(=O)n1/N=C/c1ccc([N+](=O)[O-])o1	-	-	-	-4	-	+
CCC(C)NCCOc1ccc(C)cc1[N+](=O)[O-] (stereo not drawn)	-	0	-	0	0	-
Cc1ccc(C2C3CSCC=C3C(C#N)=C(N)C2(C#N)C#N)cc1 (stereo not drawn)	0	61	0	-4.1	0	0
Cn1c(CN2CCCCC2)nc2cc(NC(=O)c3ccccc3)ccc21	0	0	0	0	0	-
NC(=O)CC(NC(=O)Cc1cccc2ccccc12)c1ccc(N2CCc3ccccc3C2)c([N+](=O)[O-])c1 (stereo not drawn)	-	-	-	0	-	-
CC(=O)Nc1ccc(SC[C@H](c2ccccc2)N2CCN(CCc3ccccc3)CCC2=O)cc1	-	-	-	-4.7	-	0
Cn1cnnc1SCC(=O)NNC(=O)COc1ccc(Cl)cc1	-	0	-	0	0	-
